Active and inactive are the calls of the source. No cut-off for these calls is given here.

The record followed here is ChEMBL document CHEMBL2331493, “Chemical tagging of a drug target using 5-sulfonyl tetrazole” (Bioorg Med Chem Lett, 2013).

The target of experiment [1] is Peptidyl-prolyl cis-trans isomerase A (Homo sapiens) (UniProt P62937). As to the kind of experiment: Binding affinity to cyclophilin A in human Jurkat cell lysates at 1.1 uM after 24 hrs by SDS-PAGE analysis. A digest of the protocol:
(§1)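 Biotinylated probe incubated with a lysate of Jurkat cells (human leukemia T cells). The lysate was then mixed with streptavidin beads to pull down proteins with affinity for the probe. Bead-captured proteins were resolved by SDS–PAGE, and protein bands were read out.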

The target is the same in experiment [2]. Briefly: Binding affinity to cyclophilin A in human Jurkat cell lysates at 1.1 uM after 24 hrs by Western blot analysis. On the technique in general: Immunoblotting shows a protein as a band on a membrane.
For experiment [3] the target is unchanged. Briefly: Binding affinity to cyclophilin A in human Jurkat cell lysates at 1.1 uM after 24 hrs by SDS-PAGE analysis in presence of cyclosporine A.
For experiment [4] the target is unchanged. Briefly: Binding affinity to biotin-tagged cyclophilin A in human Jurkat cell lysates at 1.1 uM after 24 hrs by SDS-PAGE analysis. A digest of the protocol: as §1
Experiment [5] shares this target. As to the kind of experiment: Binding affinity to cyclophilin A in human Jurkat cell lysates at 1.1 uM after 24 hrs by SDS-PAGE analysis in presence of N-ethylmaleimide.

Peptidyl-prolyl cis-trans isomerase A (Homo sapiens), sequence (P62937 whole entry, looked up): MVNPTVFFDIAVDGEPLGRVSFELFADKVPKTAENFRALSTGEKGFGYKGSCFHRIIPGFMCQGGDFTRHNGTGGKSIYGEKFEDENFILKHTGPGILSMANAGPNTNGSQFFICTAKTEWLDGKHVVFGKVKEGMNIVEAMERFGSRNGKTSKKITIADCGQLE

`CC(C)(C)OC(=O)NCCCC(=O)NCCCCNC(=O)CCSc1nnnn1CCCCCNC(=O)CCCC[C@@H]1SC[C@@H]2NC(=O)N[C@@H]21`: in experiment [1], the result was inactive.

As to `CC(C)(C)OC(=O)NCCCC(=O)NCCCCNC(=O)CCS(=O)(=O)c1nnnn1CCCCCNC(=O)CCCC[C@@H]1SC[C@@H]2NC(=O)N[C@@H]21`, in experiment [1], the outcome was inactive.

As for `CC[C@@H]1NC(=O)[C@H]([C@H](O)[C@H](C)C/C=N\OCC(=O)NCCCC(=O)NCCCCNC(=O)CCSc2nnnn2CCCCCNC(=O)CCCC[C@@H]2SC[C@@H]3NC(=O)N[C@@H]32)N(C)C(=O)[C@H](C(C)C)N(C)C(=O)[C@H](CC(C)C)N(C)C(=O)[C@H](CC(C)C)N(C)C(=O)[C@@H](C)NC(=O)[C@H](C)NC(=O)[C@H](CC(C)C)N(C)C(=O)[C@H](C(C)C)NC(=O)[C@H](CC(C)C)N(C)C(=O)CN(C)C1=O`, the result in experiment [2] and in experiment [1] was Active. The result in experiment [3] and in experiment [4] was inactive.

As for `CC[C@@H]1NC(=O)[C@H]([C@H](O)[C@H](C)C/C=N\OCC(=O)NCCCC(=O)NCCCCNC(=O)CCS(=O)(=O)c2nnnn2CCCCCNC(=O)CCCC[C@@H]2SC[C@@H]3NC(=O)N[C@@H]32)N(C)C(=O)[C@H](C(C)C)N(C)C(=O)[C@H](CC(C)C)N(C)C(=O)[C@H](CC(C)C)N(C)C(=O)[C@@H](C)NC(=O)[C@H](C)NC(=O)[C@H](CC(C)C)N(C)C(=O)[C@H](C(C)C)NC(=O)[C@H](CC(C)C)N(C)C(=O)CN(C)C1=O`, the result in experiment [2], in experiment [1] and in experiment [5] was Active. For the same molecule, the result in experiment [3] was inactive.
